Measurements as given in ChEMBL document CHEMBL2163256, “6-(methylamino)hexane-1,2,3,4,5-pentanol 4-(((1S,2S)-1-hydroxy-2,3-dihydro-1H,1'H-[2,2-biinden]-2-yl)methyl)benzoate (PH46A): a novel small molecule with efficacy in murine models of colitis” (J Med Chem, 2012).
Active and inactive are the calls of the source. The rule behind the calls is not given here.

Columns and labels:
Mus musculus [1] = experiment: Antiinflammatory activity against DSS-induced colitis BALB/c mouse model assessed as prevention of body weigth loss at 5 mg/kg, po qd for 7 days measured on day 7 relative to vehicle-treated control; assay type: functional
Outline: (§1)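 Female SPF BALB/c mice, 6−8 weeks old; colitis induced by 5% DSS in tap drinking water (renewed every second day) for 7 days. Daily oral dosing for 7 days as suspension/solution in 0.5% carboxymethyl cellulose/2% Tween 80. Daily body weight; DAI per mouse each day from weight loss, occult blood and stool consistency; colon length at autopsy. Mean ± SEM, n = 6−7.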

Mus musculus [2] = experiment: Antiinflammatory activity against DSS-induced colitis BALB/c mouse model assessed as decrease in myeloperoxidative activity at 5 mg/kg, po qd for 7 days measured on day 7 relative to vehicle-treated control; assay type: functional; parameters: scale not given: the % may be the effect or the level left
Outline: (§2)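 In the 7-day 5% DSS BALB/c colitis model with daily oral dosing, colon MPO was measured in homogenized snap-frozen colon supernatant (protein determined) by a standard method.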

Mus musculus [3] = experiment: Antiinflammatory activity against DSS-induced colitis BALB/c mouse model assessed as reduction in IL1b level at 5 mg/kg, po qd for 7 days measured on day 7 relative to vehicle-treated control; assay type: functional, organism-based; parameters: dose 5 mg/kg
Outline: (§3)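 DSS colitis in female BALB/c mice (5% DSS in drinking water, 7 days, daily oral dosing). At autopsy, colon remaining after histology sampling snap-frozen, stored at −20 °C, thawed, contents removed, chopped and homogenized; supernatant protein determined. IL1b, IL6 and TNFα in colon supernatant by sandwich ELISA, expressed as ng/mg. Mean ± SEM, n = 6−7.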

Mus musculus [4] = experiment: Antiinflammatory activity against DSS-induced colitis BALB/c mouse model assessed as reduction in TNFalpha level at 5 mg/kg, po qd for 7 days measured on day 7 relative to vehicle-treated control; assay type: functional, organism-based; parameters: dose 5 mg/kg; outline: as §3
Mus musculus [5] = experiment: Antiinflammatory activity against DSS-induced colitis BALB/c mouse model assessed as reduction in histological colon damage score at 5 mg/kg, po qd for 7 days measured on day 7 relative to vehicle-treated control; assay type: functional; parameters: scale not given: the % may be the effect or the level left
Outline: (§4)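 After 7 days of 5% DSS with daily oral dosing, about 1 cm distal colon was fixed in 10% formaldehyde-saline, paraffin-embedded, cut into 5 μm serial sections and H&E-stained. Scoring covered cell infiltration (0−3) and extent of injury (0−3), done blinded by two independent observers.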

Mus musculus [6] = experiment: Antiinflammatory activity against DSS-induced colitis BALB/c mouse model assessed as decrease in disease activity index at 5 mg/kg, po qd for 7 days measured on day 7 relative to vehicle-treated control; assay type: functional; parameters: scale not given: the % may be the effect or the level left; outline: as §1
Mus musculus [7] = experiment: Antiinflammatory activity against DSS-induced colitis BALB/c mouse model assessed as reduction in shortening of colon at 5 mg/kg, po qd for 7 days measured on day 7 relative to vehicle-treated control; assay type: functional; parameters: scale not given: the % may be the effect or the level left; outline: as §1
Mus musculus [8] = experiment: Antiinflammatory activity against DSS-induced colitis BALB/c mouse model assessed as reduction in IL6 level at 5 mg/kg, po qd for 7 days measured on day 7 relative to vehicle-treated control; assay type: functional, organism-based; parameters: dose 5 mg/kg; outline: as §3
Mus musculus [9] = experiment: Antiinflammatory activity against DSS-induced colitis BALB/c mouse model assessed as reduction in histological colon damage score at 30 mg/kg, po qd for 7 days measured on day 7 relative to vehicle-treated control; assay type: functional; parameters: scale not given: the % may be the effect or the level left; outline: as §4
Mus musculus [10] = experiment: Antiinflammatory activity against DSS-induced colitis BALB/c mouse model assessed as decrease in disease activity index at 10 mg/kg, po qd for 7 days measured on day 7 relative to vehicle-treated control; assay type: functional; parameters: scale not given: the % may be the effect or the level left; outline: as §1
Mus musculus [11] = experiment: Antiinflammatory activity against DSS-induced colitis BALB/c mouse model assessed as decrease in disease activity index at 30 mg/kg, po qd for 7 days measured on day 7 relative to vehicle-treated control; assay type: functional; parameters: scale not given: the % may be the effect or the level left; outline: as §1
Mus musculus [12] = experiment: Antiinflammatory activity against DSS-induced colitis BALB/c mouse model assessed as prevention of body weigth loss at 10 mg/kg, po qd for 7 days measured on day 7 relative to vehicle-treated control; assay type: functional; outline: as §1
Mus musculus [13] = experiment: Antiinflammatory activity against DSS-induced colitis BALB/c mouse model assessed as reduction in shortening of colon at 30 mg/kg, po qd for 7 days measured on day 7 relative to vehicle-treated control; assay type: functional; parameters: scale not given: the % may be the effect or the level left; outline: as §1
Mus musculus [14] = experiment: Antiinflammatory activity against DSS-induced colitis BALB/c mouse model assessed as decrease in myeloperoxidative activity at 30 mg/kg, po qd for 7 days measured on day 7 relative to vehicle-treated control; assay type: functional; parameters: scale not given: the % may be the effect or the level left; outline: as §2
Mus musculus [15] = experiment: Antiinflammatory activity against DSS-induced colitis BALB/c mouse model assessed as prevention of body weigth loss at 30 mg/kg, po qd for 7 days measured on day 7 relative to vehicle-treated control; assay type: functional; outline: as §1
Mus musculus [16] = experiment: Antiinflammatory activity against DSS-induced colitis BALB/c mouse model assessed as decrease in disease activity index at 3 mg/kg, po qd for 7 days measured on day 7 relative to vehicle-treated control; assay type: functional; parameters: scale not given: the % may be the effect or the level left; outline: as §1
Mus musculus [17] = experiment: Antiinflammatory activity in IL-10 -/- BALB/c mouse assessed as decrease in serum SAA level at 300 mg/kg, po administered as divided dose 3 times a week for 9 weeks (reference value: 468.9 +/- 38.37 ug/ml); assay type: functional
Outline: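 IL-10−/− BALB/c-background mice, bred SPF, treated from 6−8 weeks of age by oral gavage of 300 mg/kg/week in distilled water (vehicle), Mon/Wed/Fri, for 9 weeks. Weight, rectal bleeding and prolapse monitored. At 9 weeks serum SAA was measured by sandwich ELISA. Proximal colon (1 cm) was fixed, H&E-stained and scored blinded by two observers (maximum 4). n = 9 vehicle, 11 treated; Student's t test.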

Mus musculus [18] = experiment: Antiinflammatory activity against DSS-induced colitis BALB/c mouse model assessed as decrease in disease activity index at 30 mg/kg, po qd for 7 days relative to vehicle-treated control; assay type: functional, organism-based; parameters: dose 30 mg/kg; outline: as §1
Mus musculus [19] = experiment: Toxicity in DSS-induced colitis BALB/c mouse model assessed as overt reactions at 30 mg/kg, po qd for 7 days relative to vehicle-treated control; assay type: organism-based; parameters: dose 30 mg/kg, route oral; settings: in vivo, 168 h
Mus musculus [20] = experiment: Antiinflammatory activity against DSS-induced colitis BALB/c mouse model assessed as increase in colon lenght at 30 mg/kg, po qd for 7 days relative to vehicle-treated control; assay type: functional, organism-based; parameters: dose 30 mg/kg; outline: as §1

C[C@]12C=CC(=O)C=C1CC[C@@H]1[C@@H]2[C@@H](O)C[C@@]2(C)[C@H]1CC[C@]2(O)C(=O)CO [PREDNISOLONE]
Activity (Mus musculus [1]): 12.6% | Activity (Mus musculus [2]): 54% | Activity (Mus musculus [3]): Active | Activity (Mus musculus [4]): Active | Activity (Mus musculus [5]): 26% | Activity (Mus musculus [6]): 50% | Activity (Mus musculus [7]): 39% | Activity (Mus musculus [8]): Active

CNC[C@H](O)[C@@H](O)[C@H](O)[C@H](O)CO.O=C(O)c1ccc(C[C@@]2(C3=Cc4ccccc4C3)Cc3ccccc3[C@H]2O)cc1
Activity (Mus musculus [9]): >75% | Activity (Mus musculus [10]): 54% | Activity (Mus musculus [11]): 80% | Activity (Mus musculus [12]): 12.8% | Activity (Mus musculus [13]): 76% | Activity (Mus musculus [14]): 63% | Activity (Mus musculus [15]): 6.2% | Activity (Mus musculus [16]): 24% | Activity (Mus musculus [17]): 342.7 µg/mL

O=C(O)c1ccc(C[C@@]2(C3=Cc4ccccc4C3)Cc3ccccc3[C@@H]2O)cc1
Activity (Mus musculus [18]): inactive | Activity (Mus musculus [19]): Non-toxic | Activity (Mus musculus [20]): Active
